Test results published in ChEMBL document CHEMBL1821648, “(2S,3S)-sulfated pterosin C, a cytotoxic sesquiterpene from the Bangladeshi mangrove fern Acrostichum aureum” (J Nat Prod, 2011).
Calls of active or inactive are those of the source. The calls are words filed in the database; no cut-off is given here.

Experiments:
[1] = test system: NIH3T3; assay: Cytotoxicity against mouse NIH/3T3 cells after 48 hrs by MTT assay; assay type: functional, cell-based; conditions: NIH3T3, 48 h
In short: (§1)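 Cells seeded at 1.0 × 10^4 to 3.5 × 10^4 per well and incubated 24 h at 37 °C under 5% CO2. Exposed to a range of compound concentrations for 48 h, washed, then given MTT for 2 h and lysed. Absorbance read at 560 nm 45 min after lysis; IC50 from probit analysis. Cycloheximide as positive control.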

[2] = test system: AGS; assay: Cytotoxicity against human AGS cells after 48 hrs by MTT assay; assay type: functional, cell-based; in short: as §1
[3] = test system: HT-29; assay: Cytotoxicity against human HT-29 cells after 48 hrs by MTT assay; assay type: functional, cell-based; conditions: HT-29, 48 h; in short: as §1
[4] = test system: MDA-MB-231; assay: Cytotoxicity against human MDA-MB-231 cells after 48 hrs by MTT assay; assay type: functional, cell-based; conditions: MDA-MB-231, 48 h; in short: as §1
[5] = test system: MCF7; assay: Cytotoxicity against human MCF7 cells after 48 hrs by MTT assay; assay type: functional, cell-based; conditions: MCF7, 48 h; in short: as §1
[6] = test system: AGS; assay: Induction of apoptosis in human AGS cells assessed as early apoptosis level at 15 ug/mL after 24 hrs by Annexin V-FITC apoptosis assay; assay type: functional
In short: (§2)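 Cells plated at 40 × 10^4 per well, grown 24 h at 37 C in 5% CO2, then exposed to compound at 15 μg/mL for the stated time. Harvested by rapid trypsinisation, pelleted, resuspended in binding buffer (0.1 M Hepes/NaOH, 1.4 M NaCl, 25 mM CaCl2). Stained with FITC-annexin V and PI for 15 min, dark, room temperature. Flow cytometry within 1 h; early apoptosis scored as AV+/PI−. Untreated cells as negative control, cycloheximide 150 μg/mL as positive control.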

[7] = test system: AGS; assay: Induction of apoptosis in human AGS cells assessed as early apoptosis level at 15 ug/mL after 48 hrs by Annexin V-FITC apoptosis assay; assay type: functional; in short: as §2
[8] = test system: AGS; assay: Induction of apoptosis in human AGS cells assessed as early apoptosis level at 150 ug/mL after 48 hrs by Annexin V-FITC apoptosis assay; assay type: functional, cell-based
In short: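 AGS cells seeded at 40 × 10^4 per well and incubated 24 h at 37 °C under 5% CO2. Treated 24 and 48 h with test compound at 15 μg/mL, or cycloheximide at 150 μg/mL as positive control; untreated cells as negative control. Trypsinized, pelleted, then resuspended in binding buffer (0.1 M Hepes/NaOH, 1.4 M NaCl, 25 mM CaCl2). Stained with FITC-annexin V plus PI for 15 min, dark, room temperature. Flow cytometry within 1 h; early apoptosis counted as AV+/PI−.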

Row | SMILES | IC50 [1] [µM] | IC50 [2] [µM] | IC50 [3] [µM] | IC50 [4] [µM] | IC50 [5] [µM] | Activity [6] [%] | Activity [7] [%] | Activity [8]
1 | Cc1cc2c(c(C)c1CCOS(=O)(=O)O)C(=O)[C@@H](C)[C@@H]2O | 46.8 | 23.9 | 68.8 | > 100 | 64.4 | 6.8 | 25.2 | –
2 | C[C@@H]1C[C@@H]([C@H](O)CC2CC(=O)NC(=O)C2)C(=O)[C@@H](C)C1 [CYCLOHEXIMIDE] | 1.1 | 3.6 | 12.8 | 1.2 | > 100 | – | – | Active
